From ChEMBL document CHEMBL4765399, “Design, synthesis, and biological evaluation of 5-((8-methoxy-2-methylquinolin-4-yl)amino)-1H-indole-2-carbohydrazide derivatives as novel Nur77 modulators” (Eur J Med Chem, 2020)
Activity calls are given as the source filed them. No cut-off for these calls is given here.

Experiments:
SMMC-7721 [1] = assay: Upregulation of Nur77 expression in human SMMC-7721 cells incubated for 6 hrs by Western blot analysis; type: functional, cell-based; conditions: dose 0.5-2 µM
How it was run: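 HepG2, QGY-7703 and SMMC-7721 cells treated with the indicated concentrations for 6 h. HepG2 also given 2.0 µM over a time course. Lysis in RIPA with protease and phosphatase inhibitors; 40-80 µg protein by SDS-PAGE, nitrocellulose transfer. Membranes blocked with 5% milk, primary antibody overnight, HRP secondary, chemiluminescence. GAPDH as loading control.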

HepG2 [2] = assay: Inhibition of colony formation in human HepG2 cells at 2 uM incubated for 24 hrs measured after cell culturing for 15 days in normal medium by crystal violet staining based assay; type: functional; conditions: time 16.0 day
How it was run: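 500 HepG2, QGY-7703 or SMMC-7721 cells per well allowed to attach 24 h, exposed to DMSO or 2.0 µM for 24 h, then grown 15 days in plain medium. Colonies fixed 30 min in 4% paraformaldehyde, stained 15 min with 0.1% crystal violet, photographed and counted.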

HepG2 [3] = assay: Induction of morphological changes in human HepG2 cells assessed as cell shrinkage at 1 to 2 uM incubated for 6 to 12 hrs by phase contrast microscopic analysis; type: functional, cell-based; conditions: dose 1-2 µM, time 6-12 hrs
How it was run: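 HepG2 cells given graded concentrations; morphology monitored at set time points by phase-contrast optical microscopy.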

HepG2 [4] = assay: Induction of autophagy in human HepG2 cells assessed as increase in LC3-II expression measured after 12 hrs by Western blot analysis; type: functional, cell-based; conditions: dose 0.5-2 µM
How it was run: (§1)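 HepG2, QGY-7703 and SMMC-7721 treated with graded concentrations for 12 h. Lysed in RIPA with inhibitors; 40-80 µg protein separated by SDS-PAGE, blotted to nitrocellulose, blocked 1 h in 5% milk, primary antibodies overnight (LC3, Beclin1, Bip, CHOP, TRB3), HRP secondaries, chemiluminescence.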

QGY-7703 [5] = assay: Induction of autophagy in human QGY-7703 cells assessed as increase in LC3-II expression measured after 12 hrs by Western blot analysis; type: functional, cell-based; conditions: dose 0.5-2 µM; how it was run: as §1
SMMC-7721 [6] = assay: Induction of autophagy in human SMMC-7721 cells assessed as increase in Beclin 1 expression measured at 12 hrs by Western blot analysis; type: functional, cell-based; conditions: dose 0.5-2 µM; how it was run: as §1
HepG2 [7] = assay: Induction of autophagy in Nur77 knockout human HepG2 cells assessed as increase in GFP-LC3 puncta formation at 2 uM after 6 hrs by fluorescence microscopic method; type: functional, cell-based
How it was run: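 HepG2, or HepG2 and shNur77 HepG2, transfected with GFP-LC3, then given vehicle or 2.0 µM for 6 h; GFP-LC3 puncta visualised by fluorescence microscopy alongside phase-contrast images.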

HepG2 [8] = assay: Induction of endoplasmic reticulum stress in human HepG2 cells assessed as increase in bip protein expression incubated for 12 hrs by Western blot analysis; type: functional, cell-based; conditions: dose 0.5-2 µM; how it was run: as §1
SMMC-7721 [9] = assay: Induction of endoplasmic reticulum stress in human SMMC-7721 cells assessed as increase in bip protein expression incubated for 12 hrs by Western blot analysis; type: functional, cell-based; conditions: dose 0.5-2 µM; how it was run: as §1
QGY-7703 [10] = assay: Induction of endoplasmic reticulum stress in human QGY-7703 cells assessed as increase in CHOP protein expression incubated for 12 hrs by Western blot analysis; type: functional, cell-based; conditions: dose 0.5-2 µM; how it was run: as §1
HepG2 [11] = assay: Induction of endoplasmic reticulum stress in Nur77 […] human HepG2 cells assessed as bip protein expression at 2 uM incubated for 6 to 12 hrs by Western blot analysis; type: functional, cell-based; conditions: time 6-12 hrs
How it was run: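 HepG2 and shNur77 HepG2 exposed to DMSO or 2.0 µM for 6 and 12 h; lysates immunoblotted for TRB3, Bip, CHOP and Nur77 (SDS-PAGE, nitrocellulose, overnight primary antibodies, HRP secondary, chemiluminescence).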

HepG2 [12] = assay: Induction of apoptosis in human HepG2 cells assessed as cleaved PARP expression at 2 uM pretreated with autophagy inhibitor, 3-methyladenine for 2 hrs followed by incubation with compound for 12 hrs by Western blot analysis; type: functional, cell-based
How it was run: (§2)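 HepG2 cells grown to confluence were pretreated 2 h with 2 mM 3-MA (autophagy inhibitor) or 2 mM 4-PBA (ER stress inhibitor), then exposed to compound for 12 h. Proteins (40–80 µg, RIPA lysate) were resolved by SDS-PAGE and blotted for PARP, cleaved caspase-3/-9, Bcl-2 and Bax, with chemiluminescent detection.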

HepG2 [13] = assay: Induction of apoptosis in human HepG2 cells assessed as cleaved caspase-9 expression at 2 uM pretreated with autophagy inhibitor, 3-methyladenine for 2 hrs followed by incubation with compound for 12 hrs by Western blot analysis; type: functional, cell-based; how it was run: as §2
HepG2 [14] = assay: Induction of apoptosis in human HepG2 cells assessed as Bax/Bcl-2 ratio at 2 uM pretreated with autophagy inhibitor, 3-methyladenine for 2 hrs followed by incubation with compound for 12 hrs by Western blot analysis; type: functional, cell-based
HepG2 [15] = assay: Antitumor activity against human HepG2 cells xenografted in BALB/c mouse assessed as induction of autophagy by measuring increase in Beclin1 level in tumor tissue at 10 to 20 mg/kg/day, ip administered for 15 days by immunohistochemical analysis; type: functional, organism-based; conditions: dose 10-20 mg/kg/day, time 15.0 day
How it was run: (§3)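 HepG2 cells (5×10^6) injected subcutaneously into flanks of 4-week-old male Balb/c nude mice. At about 100 mm³, 15 mice were randomized to vehicle, 10 or 20 mg/kg i.p. once daily for 15 days. Tumors were then excised for immunostaining of paraffin sections (5 μm) or for western blot.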

HepG2 [16] = assay: Antitumor activity against human HepG2 cells xenografted in BALB/c mouse assessed as induction of ER stress by measuring increase in CHOP level in tumor tissue at 10 to 20 mg/kg/day, ip administered for 15 days by immunohistochemical analysis; type: functional, organism-based; conditions: dose 10-20 mg/kg/day, time 15.0 day; how it was run: as §3
HepG2 [17] = assay: Induction of apoptosis in human HepG2 cells transfected with shNur77 assessed as increase in cleaved PARP level at 2 uM incubated for 12 hrs by Western blot analysis; type: functional, cell-based
How it was run: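 HepG2 carrying scrambled or Nur77 shRNA exposed to 2.0 µM for 12 h. RIPA lysates with protease/phosphatase inhibitors, 40-80 µg protein by BCA resolved on SDS-PAGE, moved to nitrocellulose, milk-blocked, probed overnight for PARP cleavage and Nur77 with HRP secondaries, chemiluminescent detection.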

HepG2 [18] = assay: Induction of apoptosis in human HepG2 cells transfected with shRNA assessed as early apoptotic cells at 2 uM incubated for 12 hrs by Annexin V-FITC/PI staining based flow cytometry (reference value: 5.09%); type: functional
HepG2 [19] = assay: Disruption of mitochondrial membrane potential in human HepG2 cells transfected with shNur77 assessed as red fluorescence intensity at 2 uM incubated for 12 hrs by JC-1 staining based flow cytometry (reference value: 21319 units); type: functional
HepG2 [20] = assay: Antitumor activity against human HepG2 cells xenografted in BALB/c mouse assessed as reduction in PCNA expression in tumor tissue at 10 to 20 mg/kg/day, ip for 15 days by immunocytochemistry staining; type: functional, organism-based; conditions: dose 10-20 mg/kg/day, time 15.0 day; how it was run: as §3
HepG2 [21] = assay: Antitumor activity against human HepG2 cells xenografted in BALB/c mouse assessed as induction of ER stress by measuring increase in TRB3 level in tumor tissue at 10 to 20 mg/kg/day, ip administered for 15 days by western blot analysis; type: functional, organism-based; conditions: dose 10-20 mg/kg/day, time 15.0 day; how it was run: as §3

COc1cccc2c(Nc3ccc4[nH]c(C(=O)N/N=C/c5ccc(SC)cc5)cc4c3)cc(C)nc12
Activity (SMMC-7721 [1]): Dose-dependent effect
inhibition (HepG2 [2]): Active
Activity (HepG2 [3]): Active
Activity (HepG2 [4]): Dose-dependent effect
Activity (QGY-7703 [5]): Dose-dependent effect
Activity (SMMC-7721 [6]): Dose-dependent effect
Activity (HepG2 [7]): inactive
Activity (HepG2 [8]): Dose-dependent effect
Activity (SMMC-7721 [9]): Dose-dependent effect
Activity (QGY-7703 [10]): Dose-dependent effect
Activity (HepG2 [11]): inactive
Activity (HepG2 [12]): inactive
Activity (HepG2 [13]): inactive
Activity (HepG2 [14]): inactive
Activity (HepG2 [15]): Active
Activity (HepG2 [16]): Active
Activity (HepG2 [17]): inactive
Activity (HepG2 [18]): 16.2%
Activity (HepG2 [19]): 18938 U
Activity (HepG2 [20]): Active
Activity (HepG2 [21]): Active
